The source of these data is ChEMBL document CHEMBL1154674, “Synthesis and evaluation of three 18F-labeled aminophenylbenzothiazoles as amyloid imaging agents” (J Med Chem, 2009).

Holding throughout (type): ADME, organism-based, Macaca mulatta
The nature of data set [1]: Drug level in normal rhesus monkey cerebellum assessed as standard uptake value at 152.9 MBq, iv after 1.5 mins by microPET. The following applies: in vivo, 0.025 h. In short, it runs like this: (§1)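 One normal rhesus monkey received each tracer via the vena saphena, with 1 day between injections. Dynamic μPET ran 180 min for 18F tracers (5×60 s, 5×120 s, 9×300 s, 12×600 s) and 90 min for the 11C tracer (5×60 s, 5×120 s, 9×300 s, 3×600 s). Filtered back-projection reconstruction (RAMP filter) was used. Time-activity curves were drawn to give regional SUV.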

The nature of data set [2]: Drug level in normal rhesus monkey parietal cortex assessed as standard uptake value at 152.9 MBq, iv after 4.5 mins by microPET. The following applies: in vivo, 0.075 h.
Data set [3] in a line: Drug level in normal rhesus monkey frontal cortex assessed as standard uptake value at 152.9 MBq, iv after 27.5 mins by microPET. The following applies: in vivo. In a few lines:
(§2)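 Single normal rhesus monkey; tracer given iv via the vena saphena, 1 day apart from the other tracer injections. Dynamic μPET ran 90 min (5×60 s, 5×120 s, 9×300 s, 3×600 s). Images were reconstructed by filtered back projection with a RAMP filter. Regional time-activity curves were expressed as SUV.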

Data set [4] in a line: Drug level in normal rhesus monkey parietal cortex assessed as standard uptake value at 152.9 MBq, iv after 0.5 mins by microPET. The following applies: in vivo.
A short description of data set [5]: Drug level in normal rhesus monkey parietal cortex assessed as standard uptake value at 152.9 MBq, iv after 6 mins by microPET. The following applies: in vivo, 0.1 h.
Data set [6] in a line: Drug level in normal rhesus monkey parietal cortex assessed as standard uptake value at 152.9 MBq, iv after 27.5 mins by microPET. The following applies: in vivo.
The nature of data set [7]: Drug level in normal rhesus monkey white matter assessed as standard uptake value at 152.9 MBq, iv after 4.5 mins by microPET. The following applies: in vivo, 0.075 h.
Data set [8] is described as follows: Drug level in normal rhesus monkey frontal cortex assessed as standard uptake value at 152.9 MBq, iv after 14 mins by microPET. The note with it: in vivo. In a few lines: as §2
Data set [9] in a line: Drug level in normal rhesus monkey pons assessed as standard uptake value at 152.9 MBq, iv after 32.5 mins by microPET. The following applies: in vivo.
The nature of data set [10]: Drug level in normal rhesus monkey parietal cortex assessed as standard uptake value at 152.9 MBq, iv after 65 mins by microPET. The following applies: in vivo.
Data set [11] can be described thus: Drug level in normal rhesus monkey pons assessed as standard uptake value at 152.9 MBq, iv after 3.5 mins by microPET. The note with it: in vivo.
Data set [12] is described as follows: Drug level in normal rhesus monkey thalamus assessed as standard uptake value at 109.4 MBq, iv after 69 mins by microPET. The note with it: in vivo, 1.15 h.
Data set [13] can be described thus: Drug level in normal rhesus monkey frontal cortex assessed as standard uptake value at 109.4 MBq, iv after 0.625 mins by microPET. The following applies: in vivo, 38 s.
A short description of data set [14]: Drug level in normal rhesus monkey frontal cortex assessed as standard uptake value at 109.4 MBq, iv after 129 mins by microPET. The note with it: in vivo, 2.15 h.
A short description of data set [15]: Drug level in normal rhesus monkey thalamus assessed as standard uptake value at 109.4 MBq, iv after 87 mins by microPET. The following applies: in vivo, 1.45 h.
A short description of data set [16]: Drug level in normal rhesus monkey frontal cortex assessed as standard uptake value at 109.4 MBq, iv after 1.5 mins by microPET. The following applies: in vivo, 0.025 h. In short, it runs like this: (§3)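 One normal rhesus monkey, each tracer given iv via the vena saphena (81.2, 96.3 or 109.4 MBq), with 1 day between tracer injections. Dynamic brain μPET over 180 min used frames of 5 × 60 s, 5 × 120 s, 9 × 300 s and 12 × 600 s. Images were reconstructed by filtered back projection with a RAMP filter. Regional time-activity curves were expressed as SUV.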

Data set [17] is described as follows: Drug level in normal rhesus monkey parietal cortex assessed as standard uptake value at 109.4 MBq, iv after 117 mins by microPET. The following applies: in vivo, 1.95 h.
The nature of data set [18]: Drug level in normal rhesus monkey white matter assessed as standard uptake value at 109.4 MBq, iv after 22.5 mins by microPET. The note with it: in vivo, 0.375 h.
Data set [19] can be described thus: Drug level in normal rhesus monkey cerebellum assessed as standard uptake value at 109.4 MBq, iv after 32.5 mins by microPET. The following applies: in vivo. In short, it runs like this: as §1
The nature of data set [20]: Drug level in normal rhesus monkey frontal cortex assessed as standard uptake value at 109.4 MBq, iv after 15.5 mins by microPET. The note with it: in vivo.
Data set [21] is described as follows: Drug level in normal rhesus monkey white matter assessed as standard uptake value at 109.4 MBq, iv after 0.875 mins by microPET. The following applies: in vivo, 52 s.
Data set [22] can be described thus: Drug level in normal rhesus monkey cerebellum assessed as standard uptake value at 96.3 MBq, iv after 4.5 mins by microPET. The note with it: in vivo, 0.075 h. In short, it runs like this:
as §3

Data set [23] in a line: Drug level in normal rhesus monkey parietal cortex assessed as standard uptake value at 96.3 MBq, iv after 37.5 mins by microPET. The following applies: in vivo, 0.625 h.
Data set [24] is described as follows: Drug level in normal rhesus monkey frontal cortex assessed as standard uptake value at 96.3 MBq, iv after 65 mins by microPET. The following applies: in vivo.
Data set [25] can be described thus: Drug level in normal rhesus monkey pons assessed as standard uptake value at 96.3 MBq, iv after 4.5 mins by microPET. The note with it: in vivo, 0.075 h.
The nature of data set [26]: Drug level in normal rhesus monkey thalamus assessed as standard uptake value at 96.3 MBq, iv after 52.5 mins by microPET. The following applies: in vivo, 0.875 h.
Data set [27] is described as follows: Drug level in normal rhesus monkey thalamus assessed as standard uptake value at 96.3 MBq, iv after 42.5 mins by microPET. The note with it: in vivo.
A short description of data set [28]: Drug level in normal rhesus monkey thalamus assessed as standard uptake value at 96.3 MBq, iv after 75 mins by microPET. The following applies: in vivo, 1.25 h.
Data set [29] is described as follows: Drug level in normal rhesus monkey white matter assessed as standard uptake value at 81.2 MBq, iv after 42.5 mins by microPET. The following applies: in vivo.
A short description of data set [30]: Drug level in normal rhesus monkey white matter assessed as standard uptake value at 81.2 MBq, iv after 0.5 mins by microPET. The following applies: in vivo.
Data set [31] can be described thus: Drug level in normal rhesus monkey frontal cortex assessed as standard uptake value at 81.2 MBq, iv after 1.5 mins by microPET. The following applies: in vivo, 0.025 h. In a few lines: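 Single normal rhesus monkey; each tracer given iv via the vena saphena, with 1 day between tracer injections. Dynamic μPET ran 180 min (5×60 s, 5×120 s, 9×300 s, 12×600 s). Images were reconstructed by filtered back projection with a RAMP filter. Regional time-activity curves were expressed as SUV.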

The nature of data set [32]: Drug level in normal rhesus monkey parietal cortex assessed as standard uptake value at 81.2 MBq, iv after 32.5 mins by microPET. The following applies: in vivo.
The nature of data set [33]: Drug level in normal rhesus monkey pons assessed as standard uptake value at 81.2 MBq, iv after 22.5 mins by microPET. The note with it: in vivo, 0.375 h.
Data set [34] is described as follows: Drug level in normal rhesus monkey thalamus assessed as standard uptake value at 81.2 MBq, iv after 115 mins by microPET. The following applies: in vivo.
Data set [35] can be described thus: Drug level in normal rhesus monkey cerebellum assessed as standard uptake value at 81.2 MBq, iv after 57.5 mins by microPET. The following applies: in vivo. In short, it runs like this:
as §3

Turning to `[11CH3]Nc1ccc(-c2nc3ccc(O)cc3s2)cc1` [PITTSBURGH COMPOUND B], the SUV in data set [1] was found to be 0.677; in data set [2] it was 1.925; in [3], 1.215; in data set [4] it was 0.039; in [5] it was 2.16; in [6], 1.221. Further, the SUV in data set [7] amounted to 1.334; in data set [8], 1.904; in [9] it was 1.365; in [10] it was 0.69; in data set [11], 1.502.
Turning to `Nc1ccc2nc(-c3ccc([18F])cc3)sc2c1`, the SUV in [12] turned out to be 5.32; in [13], 1.15; in data set [14] it was 4.06; in [15], 4.98; in data set [16], 3.35; in data set [17] it was 3.51. Besides, the SUV in data set [18] stood at 3.04; in data set [19], 4.03; in data set [20], 5.08; in data set [21] it was 1.16.
For the compound `CN(C)c1ccc2nc(-c3ccc([18F])cc3)sc2c1`, the SUV in data set [22] is on record as 1.63; in [23], 1.84; in data set [24] it was 1.79; in data set [25] it was 1.28; in data set [26] it was 2.26; in data set [27], 2.46. The SUV in data set [28] worked out at 2.19.
For the compound `CNc1ccc2nc(-c3ccc([18F])cc3)sc2c1`, the SUV is listed as 3.757 in data set [29]; 0.621 in data set [30]; 3.245 in [31]; 4.094 in data set [32]; 5.688 in [33]; 5.209 in [34]. Also, the SUV in data set [35] amounted to 2.522.
